For orientation: pEC50 means the EC50 on a negative log10 scale, so that one unit is a factor of ten. A low value points to a high EC50. A word on the inhibition: it is the percentage by which the read-out fell short of the control. Read a low inhibition as little suppression.

In assay [1] the test system is MT4. Description: Compound was tested for binding of the mAb (NEA9305) to the V3 loo[p of gp120, expressed on HIV-1 infected MT-4 cells at 0.65 uM. It is filed as functional, Homo sapiens. The method, boiled down:
(§1)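 Binding of mAb NEA9305 to the gp120 V3 loop expressed on HIV-1-infected MT-4 cells was measured at each listed concentration. Results were given as % positive cells and % inhibition, with an isotype mAb control.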

The subject of assay [2] is MT4. Description: The compound was evaluated for cytotoxicity in MT-4 cells. It is filed as functional, Homo sapiens. The method, boiled down:
(§2)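 Uninfected cells (CEM-SS or MT-4, per line) were incubated with the drug in a microtiter XTT assay. Viability was expressed as percent of the uninfected drug-free control. CC50 is the concentration causing 50% cell death. Triplicates were run per plate on two sister plates, and the two plate values were averaged.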

In assay [3] the test system is CEM-SS. Description: The compound was evaluated for inhibition of cytopathic effect of HIV-1 RF in CEM-SS cells. It is filed as functional, cell-based, Homo sapiens. The method, boiled down:
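XTT-based microtiter cytoprotection assay measuring protection from HIV-1-induced cytopathic effect, read as percent of the uninfected drug-free control. EC50 is the concentration giving 50% protection in infected cultures. Results were confirmed by cell-free supernatant reverse transcriptase and p24 levels. Each plate was run in triplicate, and the EC50 values from two sister plates were averaged.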
(In general: Protection from cytopathic effect is a common read-out in antiviral testing.)

In assay [4] the test system is CEM-SS. In words: The compound was evaluated for cytotoxicity in CEM-SS cells. The class given is functional, Homo sapiens. The method, boiled down:
as §2

Assay [5] has as its system MT4. In words: The compound was evaluated for inhibition of cytopathic effect of HIV-1 IIIB in MT-4 cells. The class given is functional, cell-based, Homo sapiens.
For assay [6], the system named is CD4+ve Th. Description: Compound was tested for binding of the gp120 (strain IIIb)to the CD4+ T-cell lines at 16 uM. It is filed as functional. The method, boiled down: (§3)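 Recombinant gp120 (strain IIIB) binding to MT-4 (CD4+ T-cell) cells was measured at each listed concentration. Read-out was % positive cells and % inhibition, alongside an isotype mAb control.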

In assay [7] the test system is CD4+ve Th. In words: Compound was tested for binding of the gp120 (strain IIIb)to the CD4+ T-cell lines at 0.65 uM. The class given is functional. The method, boiled down:
as §3

Assay [8] relates to MT4. Description: Compound was tested for binding of the mAb (NEA9305) to the V3 loo[p of gp120, expressed on HIV-1 infected MT-4 cells at 16 uM. It is filed as functional, Homo sapiens. The method, boiled down: as §1
In assay [9] the test system is CD4+ve Th. Description: Compound was tested for binding of the gp120 (strain IIIb)to the CD4+ T-cell lines at 81 uM. It is filed as functional. The method, boiled down:
as §3

Assay [10] concerns MT4. Description: The compound was evaluated for inhibition of cytopathic effect of HIV-2ROD in MT-4 cells. The note with it: mt4. It is filed as functional, cell-based, Homo sapiens.
In assay [11] the test system is CD4+ve Th. In words: Compound was tested for binding of the gp120 (strain IIIb)to the CD4+ T-cell lines at 3.2 uM. The class given is functional. The method, boiled down:
as §3

The test system of assay [12] is MT4. Description: Compound was tested for binding of the mAb (NEA9305) to the V3 loo[p of gp120, expressed on HIV-1 infected MT-4 cells at 81 uM. The class given is functional, Homo sapiens. The method, boiled down:
as §1

For assay [13], the system named is MT4. In words: Compound was tested for binding of the mAb (NEA9305) to the V3 loo[p of gp120, expressed ion HIV-1 infected MT-4 cells at 3.2 uM. It is filed as functional, Homo sapiens. The method, boiled down:
as §1

Assay [14] relates to MT4. In words: (§4) Compound was tested for binding of the mAb (NEA9305) to the V3 loo[p of gp120, expressed ion HIV-1 infected MT-4 cells at 3.7 uM. It is filed as functional. Conditions: Homo sapiens. The method, boiled down: as §1
Assay [15] concerns CD4+ve Th. In words: Compound was tested for binding of the gp120 (strain IIIb)to the CD4+ T-cell lines at 92 uM. It is filed as functional. The method, boiled down:
as §3

In assay [16] the test system is MT4. In words: (§5) Compound was tested for binding of the mAb (NEA9305) to the V3 loo[p of gp120, expressed on HIV-1 infected MT-4 cells at 0.73 uM. The class given is functional. Conditions: Homo sapiens. The method, boiled down: as §1
Assay [17] relates to CD4+ve Th. Description: Compound was tested for binding of the gp120 (strain IIIb)to the CD4+ T-cell lines at 18 uM. The class given is functional. The method, boiled down: as §3
For assay [18], the system named is MT4. Described as §5. The class given is functional, Homo sapiens. The method, boiled down: as §1
Assay [19] has as its system MT4. The description is as §4. It is filed as functional, Homo sapiens. The method, boiled down:
as §1

The subject of assay [20] is MT4. Description: (§6) Compound was tested for binding of the mAb (NEA9305) to the V3 loo[p of gp120, expressed on HIV-1 infected MT-4 cells at 18 uM. It is filed as functional, Homo sapiens. The method, boiled down: as §1
The test system of assay [21] is CD4+ve Th. In words: Compound was tested for binding of the gp120 (strain IIIb)to the CD4+ T-cell lines at 3.7 uM. The class given is functional. The method, boiled down:
as §3

For assay [22], the system named is MT4. Description: (§7) Compound was tested for binding of the mAb (NEA9305) to the V3 loo[p of gp120, expressed on HIV-1 infected MT-4 cells at 92 uM. It is filed as functional, Homo sapiens. The method, boiled down:
as §1

Assay [23] has as its system MT4. The assay is described as §7. It is filed as functional. The note with it: Homo sapiens. The method, boiled down: as §1
The test system of assay [24] is CD4+ve Th. Description: Compound was tested for binding of the gp120 (strain IIIb)to the CD4+ T-cell lines at 0.73 uM. The class given is functional. The method, boiled down:
as §3

Assay [25] concerns MT4. The assay is described as §6. It is filed as functional. The note with it: Homo sapiens. The method, boiled down:
as §1

SMILES strings stand for the structures. pEC50: −log10 of the molar value.

`CC(C)CCCC(C)[C@H]1CC[C@H]2[C@@H]3CCC4C[C@@H](CCC=C(c5cc(Cl)c(OCc6ccc(C(=O)[O-])cc6)c(C(=O)[O-])c5)c5cc(Cl)c(OCc6ccc(C(=O)[O-])cc6)c(C(=O)[O-])c5)CC[C@]4(C)[C@H]3CC[C@]12C.[Na+].[Na+].[Na+].[Na+]` (some centres not stated): the Positive cells is 66.6% in the assay with MT4 [1]; 6.9% in the assay on CD4+ve Th [6]; 76.2% with CD4+ve Th [7]; 33.6% in the assay with MT4 [8]; 7.8% in the assay with CD4+ve Th [9]; 19.9% in the assay with CD4+ve Th [11]. Also, the Positive cells in the assay on MT4 [12] was found to be 26.9%; in the assay with MT4 [13], 60.9%. The Cytotoxicity was found to be 95 µM in the assay with MT4 [2] and 76 µM in the assay with CEM-SS [4]. The pEC50 in the assay on CEM-SS [3] (cem-ss) is 6.10; in the assay on MT4 [5] (mt4), 5.85; in the assay with MT4 [10] it was 4.66. In the assay on CD4+ve Th [6], this compound came in with an inhibition at 16 µM of 99%. In the assay on CD4+ve Th [7], this compound had an inhibition at 0.65 µM of 22%. The compound further yielded an inhibition at 81 µM in the assay on CD4+ve Th [9] of 98%. Further, the inhibition at 3.2 µM in the assay with CD4+ve Th [11] amounted to 82%.
Take `CC(C)CCCC(C)[C@H]1CC[C@H]2[C@@H]3CCC4C[C@@H](CCC=C(c5cc(Cl)c(OCc6ccc(C(=O)O)cc6)c(C(=O)O)c5)c5cc(Cl)c(OCc6ccc(C(=O)O)cc6)c(C(=O)O)c5)CC[C@]4(C)[C@H]3CC[C@]12C` (some centres not stated): the inhibition at 3.7 µM in the assay on MT4 [14] is 16%; in the assay on CD4+ve Th [21], 79%. For the same compound, the Cytotoxicity in the assay with MT4 [2] came out at 88 µM; in the assay with CEM-SS [4] it was 72 µM. For the same compound, the Positive cells with CD4+ve Th [15] was determined as 6.8%; in the assay on CD4+ve Th [17], 8.3%; in the assay with MT4 [18], 65.9%; with MT4 [19], 58.4%; in the assay with MT4 [20] it was 34.4%; in the assay on CD4+ve Th [21], 25.3%. In addition, the figures for the Positive cells with MT4 [22] and in the assay on CD4+ve Th [24] were 23.8% and 88.2%, respectively. In addition, the inhibition at 92 µM in the assay with CD4+ve Th [15] was 99%; with MT4 [23] it was 76%. Besides, the inhibition at 0.73 µM in the assay on MT4 [16] was found to be 3%; with CD4+ve Th [24], 9%. The inhibition at 18 µM in the assay on CD4+ve Th [17] worked out at 98%; with MT4 [25], 58%. The pEC50 with CEM-SS [3] (Homo sapiens, CEM-SS) was 6.30; with MT4 [5] (Homo sapiens, MT4), 5.77.

For the origin of these results see ChEMBL document CHEMBL1132142, “Extension of the polyanionic cosalane pharmacophore as a strategy for increasing anti-HIV potency” (J Med Chem, 1999).
